High-throughput results: PubChem, Broad Institute
INS-1E GSIS act = GLuc luminescence reporter in INS-1E cells, primary screen for activators of glucose-dependent secretion of insulin | hit rate 0.61% among 370,000 | INS-1E GLuc reporter insulin secretion, 2-3 h | activation, % at 16.6 µM;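 active means lowest replicate activation of at least 40%, so every replicate reaches that level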;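 further: 0% = median of neutral control wells and 100% = median of IBMX positive control wells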
RAD52 inh = RAD52 DNA annealing inhibitors, primary screen, biochemical, FRET, single point, set 2. DNA repair protein RAD52 homolog (Homo sapiens), P43351. recombinant RAD52 DNA annealing, FRET fluorescence. inhibition, % at 18.7 µM. hit rate 0.46% among 360,000;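 active means every replicate showing at least 50% inhibition; inconclusive means mean inhibition at least 50% but not in every replicate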
E-sel inducer = E-selectin induction in HUVECs, primary screen, imaging, HUVEC, immunofluorescence imaging, single point. activation, % at 7.58 µM. normalized: neutral wells 0, TNF-alpha wells 100. hit rate 0.37% among 260,000. AID 686992, 2013;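 active means mean E-selectin-positive cell signal at least 10% of the positive control, reached in at least 60% of replicates, without over 20% cell loss; inconclusive means no rule given, readout overlaps actives, possibly toxicity-flagged; inactive means the rest, including those meeting only one limit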
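assay system = HUVEC, human umbilical vein endothelial cells | input = 3,000 HUVEC seeded per well | medium = EGM-2 growth medium on 0.1% gelatin-coated wells | dosing = one compound dose added by pin transfer | signal = immunofluorescence imaging | read-out basis = % PE-positive cells | control set = TNF-alpha, DMSO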
rRNA inh HTS = reduced GFP signal of wild-type E. coli, primary screen, bacterial rRNA inhibitor project, GFP/RFP fluorescence, OD600, single point; E. coli WT GFP vs humanized-ribosome RFP mutants, 24 h; active compounds read low; DMSO median 0, no signal -100; GFP signal change (wild-type ribosome), % (no concentration beside the values); hit rate 1.6% among 350,000;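 active means significant combined selectivity score with lowered wild-type GFP, culture density cut under 30%, mutant RFP and density less affected; inactive means any of these conditions unmet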
AF4-AF9 inh = inhibitors of AF4 peptide binding to AF9, primary screen, biochemical, AlphaScreen, biotin-AF4 peptide, FLAG-AF9, single point; Protein AF-9 (Homo sapiens), P42568; inhibition, % at 10 µM; hit rate 0.47% among 350,000;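 active means every replicate reaching a set inhibition limit, whatever the replicate mean, cut at about 25% in these data; inconclusive means mean inhibition reaches that limit but some replicates miss it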;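 further: 0% = plate neutral control median and 100% = total signal loss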
RAD54 inh = inhibitors of human RAD54 branch migration, primary screen, biochemical, fluorescence, single point; hit rate 0.14% among 360,000; DNA repair and recombination protein RAD54-like (Homo sapiens), Q92698; inhibition, % at 10.4 µM; RAD54 Holliday junction branch migration, FAM/BHQ fluorescence;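 active means mean normalized replicate activity at least 40 and at least half of replicates scoring 40 or more; inconclusive means only one of the two criteria met; inactive means mean below 40 and under half of replicates reaching 40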;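 further: 0% = median of neutral control wells and 100% = median of positive control wells; inhibitors cause a drop in the FAM fluorescence signal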
Target sequence (Q92698 whole entry, looked up): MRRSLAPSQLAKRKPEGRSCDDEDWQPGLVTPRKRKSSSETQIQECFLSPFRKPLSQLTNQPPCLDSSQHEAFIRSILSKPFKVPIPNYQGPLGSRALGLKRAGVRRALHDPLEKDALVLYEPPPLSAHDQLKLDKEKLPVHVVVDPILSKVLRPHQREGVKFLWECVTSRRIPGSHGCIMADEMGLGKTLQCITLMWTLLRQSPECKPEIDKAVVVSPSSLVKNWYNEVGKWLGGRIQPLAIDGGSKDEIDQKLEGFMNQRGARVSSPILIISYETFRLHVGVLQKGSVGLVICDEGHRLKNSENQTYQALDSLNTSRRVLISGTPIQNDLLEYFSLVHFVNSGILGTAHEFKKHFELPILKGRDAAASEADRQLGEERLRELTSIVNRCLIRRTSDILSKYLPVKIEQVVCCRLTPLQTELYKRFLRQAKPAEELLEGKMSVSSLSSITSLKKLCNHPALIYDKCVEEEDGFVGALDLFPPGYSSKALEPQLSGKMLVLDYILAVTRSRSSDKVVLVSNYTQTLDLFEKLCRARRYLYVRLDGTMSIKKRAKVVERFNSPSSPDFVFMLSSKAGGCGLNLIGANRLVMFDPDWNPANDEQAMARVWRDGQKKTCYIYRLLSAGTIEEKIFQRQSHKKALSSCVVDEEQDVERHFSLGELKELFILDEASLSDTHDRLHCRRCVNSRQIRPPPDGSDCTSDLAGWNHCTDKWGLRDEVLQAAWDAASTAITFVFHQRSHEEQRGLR
* = called active by the depositor; i = inactive; ? = inconclusive; . = not tested or not shown. The list is not random: actives were taken first. Their share in the collection is about 2.6%.

SMILES	INS-1E GSIS act	RAD52 inh	E-sel inducer	rRNA inh HTS	AF4-AF9 inh	RAD54 inh
C[C@H](CO)N1C[C@H](C)[C@@H](CN(C)S(C)(=O)=O)Oc2ccc(NC(=O)C3CCCCC3)cc2CC1=O	15	-16	27*	9	3	-1
C/C(Cl)=C\Cn1c(N2CCCC2)nc2c1c(=O)n(C)c(=O)n2C	65*	-9	0	-6	3	-9
COc1ccc(OCc2cc(C(=O)N[C@H]3CCCCNC3=O)no2)c(Cl)c1	-1	-11	.	-1	-5	19
O=C(Nc1ccc(S(=O)(=O)Nc2cnc3ccccc3n2)cc1)c1ccc(Cl)cc1Cl	.	-25	1	12	-1	-3
COc1cc(OC)cc(C(=O)N[C@H](C(=O)OCC(=O)Nc2ccc(C)cc2C)C(C)C)c1	-25	-6	.	-8	7	-9
CCCC(=O)Nc1ccc2c(c1)C(=O)N(C)C[C@@H](OC)[C@H](C)CN(C(=O)c1ccccc1F)[C@@H](C)CO2	-4	-3	0	2	0	-7
Cc1ccc(Nc2c(-c3ccc(N4CCOCC4)cc3)nc3ncccn23)c(C)c1	-10	-156	0	-1	7	-2
O=C(NNC1CCN(Cc2ccccc2)CC1)c1ccccc1	44*	-6	0	9	0	-19
c1ccc2c(NCC3CCCO3)nc(N3CCCCC3)nc2c1 (centres undefined)	45*	-2	0	5	?	-7
CCC(=O)N1C[C@@H](C)[C@H](OC)CN(C)C(=O)c2cc(NC(=O)C3CCOCC3)ccc2OC[C@@H]1C	3	-1	0	4	2	2
c1ccc(CSc2nc3ccccc3[nH]2)cc1	-6	-3	0	-22*	-3	.
COc1ccc(NC(=O)N[C@@H]2CC[C@H](CCNC(=O)c3ccccc3F)O[C@H]2CO)cc1	7	-6	0	-3	-1	4
CC(=O)Nc1cccc(-c2ccnc3c2CC(C(=O)NCc2ccc(N(C)C)cc2)O3)c1 (centres undefined)	1	-17	-1	-7	31*	-5
COc1ccc(Br)cc1C(=O)Nc1cc(C)cc(C)c1	82*	.	.	.	.	-2
COc1ccc(-c2cc(=O)c3cc(C)ccc3[nH]2)cc1	12	-19	0	4	4	-13
C[C@H](CO)N1C[C@H](C)[C@@H](CN(C)S(=O)(=O)c2cn(C)cn2)Oc2c(NC(=O)CCCN(C)C)cccc2C1=O	-1	.	.	4	.	.
COc1ccc(/C=N/NC(=O)c2cccnc2)cc1CN1CCCc2ccccc21	-12	-6	.	-28*	22	.
CC(C)CC#Cc1cnc2c(c1)C(=O)N([C@@H](C)CO)C[C@@H](C)[C@H](CN(C)C(=O)c1ccc3c(c1)OCO3)O2	-33	18	1	4	8	-6
COC(=O)c1ccc(C2C(Oc3ccc(OC)cc3)C(=O)N2CCc2ccc(F)cc2)cc1 (centres undefined)	113*	.	.	.	.	.
Cc1cc(-c2ccc(C)c(S(=O)(=O)NCC3CCN(Cc4cccc(F)c4)CC3)c2)on1	-20	-21	.	-21	1	0
CO[C@@H](CN(C)S(=O)(=O)c1ccc(F)cc1)[C@@H](C)CN(C(=O)Nc1ccccc1F)[C@@H](C)CO	3	-5	0	2	-5	4
CC(C)CCn1c(N2CCCC2)nc2c1c(=O)[nH]c(=O)n2C	46*	6	.	0	1	-5
Cc1noc(C)c1NC(=O)N(C)C[C@H]1OCc2ccccc2-c2c(n(C)c3ccccc23)C(=O)N([C@H](C)CO)C[C@H]1C	8	3	0	2	-5	-8
CCC(C)NCCOc1ccc(C(C)(C)c2ccccc2)cc1 (centres undefined)	-10	17	4	-53*	5	12
O=C(Nc1cccc(C(=O)O)c1)/C(=C\C=C\c1ccccc1)NC(=O)c1ccccc1	1	-4	.	-19*	-1	.
SMILES	INS-1E GSIS act	RAD52 inh	E-sel inducer	rRNA inh HTS	AF4-AF9 inh	RAD54 inh
CON(C)C(=O)[C@H]1C[C@@H]2[C@H](C[C@@H](c3ccccc3)[C@H]1C)N(c1ccc(F)cc1)C(=O)N2CCCOc1ccccc1	-13	-42	0	9	-4	.
CC(=O)N(C)C[C@H]1Oc2cc(C#CC(C)C)ccc2S(=O)(=O)N([C@@H](C)CO)C[C@@H]1C	7	19	0	6	-18	-5
Cc1ccccc1NC(=O)c1nc(S(C)(=O)=O)ncc1Cl	-6	-21	?	-5	-11	-5
COc1ccc(C(=O)Nc2nnc(-c3ccco3)s2)cc1	52*	.	.	.	.	4
Cc1ccc(NC(=O)c2sc(N)nc2-c2ccc([N+](=O)[O-])cc2)c(C)c1	18	-12	0	5	30*	.
Cn1nc(C(C)(C)C)cc1C(=O)NNC(=O)c1cccc(Cl)c1	12	-9	0	-10	40*	1
Cc1nc([N+](=O)[O-])cn1CC(O)c1ccc(-c2ccccc2)cc1 (centres undefined)	4	-11	0	-45*	.	-21
COc1ccc(-c2csc(NC(=S)NC(=O)/C=C/c3ccco3)n2)cc1Br	.	-22	0	-41*	-3	-1
CO[C@@H]1CN(C)C(=O)c2ccc(NS(C)(=O)=O)cc2OC[C@H](C)N(Cc2cccnc2)C[C@@H]1C	5	-5	0	1	0	-1
COC(=O)c1ccc(CN2CC(=O)N3[C@H](CO)[C@H](c4ccc(Br)cc4)[C@H]3C2)cc1	-20	-1	-1	-4	4	.
Cc1cc(Cl)ccc1C(=O)C1CCCN(C(=O)c2cc(C(C)C)no2)C1 (centres undefined)	-17	-16	18	-37*	-1	-4
CCC(CC)CN1CCN=C1Nc1ccccc1	59*	-11	0	10	2	0
c1ccc2c(N3CCCCC3)nc(N3CCCC3)nc2c1	52*	.	.	.	.	5
CN1[C@@H]2Cn3c(ccc(C4=CCCCC4)c3=O)[C@H]1[C@@H](C(=O)NCc1cc(F)cc(F)c1)[C@@H]2CO	0	-33	0	-8	2	1
O=C(Nc1ccccc1)Nc1nnc(-c2cccs2)s1	69*	.	-1	.	.	1
Cc1ccc(C(O)Cn2cc([N+](=O)[O-])nc2C)cc1 (centres undefined)	.	0	.	-1	-1	-6
